TAAR1 ag: human TAAR1 agonists, primary screen, Fluo-8 calcium fluorescence, CHO RD-HGA16 cells; vehicle wells 0%, saturating PEA agonist 100%; activation, % at 3 µM; hit rate 0.99% among 360,000; AID 624467, 2012;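 active = activation above the mean activation of all test compounds in the run plus 3 SD, cut at about 38% in these data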
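System: CHO RD-HGA16 cells carrying human TAAR1 plus Gα16; Incubation: 17-24 h seeding, 75 min 37 °C dye, 30 min RT; Measured by: Fluo-8 fluorescence, 5 s baseline then 140 s kinetic read; Control set: DMSO and PEA EC100; Replication: single well for each compound.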
CHO parental Ca: ATP-evoked calcium signal inhibitors, parental CHO, primary screen, counter-screen for OX1R antagonist project, cell-based, fluorescence, Fluo-8 calcium dye. parental CHO-K1, ATP-induced calcium, Fluo-8 fluorescence. inhibition, % at 5.6 µM. hit rate 0.63% among 330,000. AID 463079, 2010;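 active = inhibition above that plate's mean sample inhibition plus 3 SD, cut at about 26% in these data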;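 also: 0% = ATP-challenged DMSO wells and 100% = DMSO wells without ATP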
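test system = CHO parental line | reagent = ATP stimulus | measured by = intracellular calcium via Fluo-8 no-wash fluorescent dye | control set = ATP and no-ATP DMSO wells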
GalR3 antagonist: GalR3 antagonists in HEK293 cells, primary screen, cell-based, fluorescence readout; HEK293 GalR3-CNG cAMP membrane potential fluorescence; galR3 body fused to GalR1 C-terminus; AID 651719, 2012; Galanin receptor type 3 (Homo sapiens), O60755; hit rate 0.44% among 360,000; inhibition, % at 3 µM;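 active = inhibition above the screen-wide average plus 3 SD, cut at about 13% in these data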;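 also: forskolin and galanin both at EC90 stimulate the cells; cAMP rise reported by CNG channel membrane potential dye signal; 0% = forskolin plus galanin with DMSO and 100% = forskolin alone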
Target sequence (O60755 1-299 limits assumed): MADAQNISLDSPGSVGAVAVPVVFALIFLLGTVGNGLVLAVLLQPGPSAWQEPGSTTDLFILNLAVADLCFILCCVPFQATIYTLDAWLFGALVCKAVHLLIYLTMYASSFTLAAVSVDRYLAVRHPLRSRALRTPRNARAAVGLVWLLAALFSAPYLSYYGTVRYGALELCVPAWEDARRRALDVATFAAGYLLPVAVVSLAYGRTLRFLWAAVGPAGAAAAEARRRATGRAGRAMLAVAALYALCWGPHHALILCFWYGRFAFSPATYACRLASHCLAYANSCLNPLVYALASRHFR
OX1R antag-1: antagonists of human orexin 1 receptor (OX1R). Orexin/Hypocretin receptor type 1 (Homo sapiens), O43613. OX1R-expressing cells, FRET antagonist read-out. inhibition, % at 6.6 µM. hit rate 1.8% among 330,000; in the data active = inhibition mostly above about 38%, no sharp cut-off; inactive = mostly below about 40%;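 also: 0% = agonist challenge alone and 100% = reference antagonist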
Target sequence (O43613 whole entry, looked up): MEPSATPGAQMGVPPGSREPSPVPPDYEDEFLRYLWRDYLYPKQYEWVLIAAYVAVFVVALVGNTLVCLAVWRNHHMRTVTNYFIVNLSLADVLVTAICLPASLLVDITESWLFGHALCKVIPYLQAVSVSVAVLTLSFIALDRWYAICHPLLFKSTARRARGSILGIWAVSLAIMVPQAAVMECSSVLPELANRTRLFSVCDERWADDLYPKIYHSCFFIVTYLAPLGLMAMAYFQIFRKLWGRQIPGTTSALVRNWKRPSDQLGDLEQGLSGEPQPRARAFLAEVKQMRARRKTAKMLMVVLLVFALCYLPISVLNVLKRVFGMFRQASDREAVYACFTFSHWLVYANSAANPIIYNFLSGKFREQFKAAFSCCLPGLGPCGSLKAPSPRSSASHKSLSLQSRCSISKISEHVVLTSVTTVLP
TAAR1 antag: human TAAR1 antagonists, primary screen, Fluo-8 calcium fluorescence, CHO RD-HGA16 cells; antagonist; AID 624466, 2012; hit rate 1.5% among 360,000; inhibition, % at 3 µM;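 active = inhibition above a per-plate cutoff, the mean inhibition of test compounds on that plate plus 3 SD, cut at about 49% in these data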;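 also: 0% = DMSO plus EC80 beta-PEA response and 100% = DMSO alone without agonist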
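Test system: CHO RD-HGA16 cells bearing hTAAR1 | Reagent: β-PEA, EC80 | Compound dosing: 3 µM, single point | Schedule: Dye loading 75 min at 37 °C, then 30 min room temperature | Signal: Calcium fluorescence with Fluo-8 | Evaluation: Percent inhibition of PEA-evoked calcium signal, max/basal emission ratio | Control set: DMSO-only wells and EC80 β-PEA-stimulated wells | Repeats: Singlicate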
OX1R antag-2: OX1R (HCRTR1) antagonists, primary screen, fluorescence, CHO/OX1R cells, Fluo-8 calcium, orexin A. Orexin/Hypocretin receptor type 1 (Homo sapiens), O43613. Fluo-8 calcium fluorescence. inhibition, % at 5 µM. hit rate 0.43% among 330,000. AID 434989, 2010;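 active = inhibition above its plate's threshold, mean inhibition of all tested compounds on the plate plus 3 SD, cut at about 37% in these data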;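 also: 0% = orexin A challenge wells and 100% = SB-334867-A antagonist wells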
TAAR1 ag confirm: human TAAR1 agonists, retest of hits, confirmation, Fluo-8 calcium fluorescence, CHO RD-HGA16 cells; shares compounds with TAAR1 ag; scaled: DMSO 0%, maximal phenethylamine 100%; activation, % at 3 µM; hit rate 82% among 2,400; AID 651783, 2012;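 active = activation above a cutoff set at the run's mean compound activation plus 3 SD, cut at about 39% in these data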
Ga16 nonsel ag: nonselective calcium mobilization agonists, CHO-Ga16 cells, counter-screen for hTAAR1 agonist project, cell-based, fluorescence, CHO-Ga16 parental line | shares compounds with TAAR1 ag | Fluo-8 calcium fluorescence; normalized to maximal ATP response, DMSO zero | activation, % at 3 µM | hit rate 50% among 2,400 | AID 651787, 2012;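 active = activation above the run cutoff, the mean activation over all tested wells plus 3 SD, cut at about 12% in these data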;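 also: 0% = DMSO wells and 100% = maximal ATP response on the peak over basal ratio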
TAAR1 desens: TAAR1 desensitization by agonist hits, confirmation, counter-screen for TAAR1 agonist project, cell-based, fluorescence, tachyphylaxis | shares compounds with TAAR1 ag | CHO RD-HGA16 hTAAR1, Fluo-8 calcium, beta-PEA response inhibition | inhibition, % at 3 µM | hit rate 46% among 2,400 | AID 651951, 2012;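 active = inhibition above the run cutoff, the mean inhibition of all test compounds plus 3 SD, cut at about 49% in these data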;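 also: beta-PEA stimulus applied at its EC80; loss of beta-PEA calcium signal after compound pretreatment read as receptor desensitization; 0% = DMSO with beta-PEA at EC80 and 100% = DMSO alone without agonist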
Ga16 nonsel ant: inhibition of ATP-evoked calcium response in CHO-Ga16 cells, counter-screen for TAAR1 agonist project, cell-based, fluorescence; shares compounds with TAAR1 ag; CHO-Ga16 ATP-induced calcium, Fluo-8 fluorescence; inhibition, % at 3 µM; hit rate 39% among 2,400;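 active = inhibition above the plate's mean compound inhibition plus 3 SD, computed per plate, cut at about 22% in these data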;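 also: 0% = EC80 ATP with DMSO and 100% = DMSO wells without ATP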
The depositor's hits bear a star; · = not tested or not shown. A selection: hits, their analogues and other compounds. The true share with any hit is near 4.2%.

SMILES	TAAR1 ag	CHO parental Ca	GalR3 antagonist	OX1R antag-1	TAAR1 antag	OX1R antag-2	TAAR1 ag confirm	Ga16 nonsel ag	TAAR1 desens	Ga16 nonsel ant
NC(CO)c1csc(Nc2ccc(C(F)(F)F)cn2)n1 (stereo not drawn)	0	·	-5	·	2	·	·	·	·	·
COc1ccc(-c2cc(C(F)F)n3ncc(C(=O)N4CCc5ccccc54)c3n2)cc1	2	-17	1	10	-19	-37	·	·	·	·
O=C(Nc1nc(-c2cccs2)c(C(=O)C(F)(F)F)s1)c1ccco1	4	7	-2	20	-2	-22	·	·	·	·
COc1ccc(NC(=O)CC(C)(C)C)c([N+](=O)[O-])c1	0	-11	-6	5	14	-12	·	·	·	·
COc1ccccc1CNC(=O)CC1C(=O)NCCN1C1Cc2ccccc2C1 (stereo not drawn)	70*	-25	0	31	19	-20	72*	5	3	-2
O=c1[nH]c2ccccc2c(O)c1O	1	4	-6	23	-9	-9	·	·	·	·
COc1ccc(C(=O)CCC(=O)NCCc2c[nH]c3ccccc23)cc1	5	-7	-7	-3	8	-14	·	·	·	·
COc1cc(-c2n[nH]c(=S)n2/N=C/c2cccn2C)cc(OC)c1OC	138*	29	-2	2	71*	77*	139*	113*	97*	79*
CC1(C)CC(=O)C=C(c2ccc3c(c2)OCO3)C1	14	7	-3	46	8	-23	·	·	·	·
O=C(N/N=C/c1ccccc1)C(=O)N/N=C/c1ccccc1	1	-5	-7	8	-11	-8	·	·	·	·
Cc1c(NC(=S)N/N=C/c2ccc(N(C)C)cc2)c(=O)n(-c2ccccc2)n1C	-1	-16	-3	17	-14	-21	·	·	·	·
CCN(CC)c1ccc(/C=C2\C(=O)c3ccc(C(=O)O)cc3C2=O)cc1	125*	51*	-3	27	86*	87*	144*	163*	89*	92*
O=C(Cn1cnc2ccccc21)N/N=C/c1cccs1	·	-12	3	2	·	-15	·	11	·	0
CS(=O)(=O)Nc1ccccc1C(=O)NCCSc1ccccc1	5	-7	-13	10	-8	-6	·	·	·	·
COc1ccc(NC(=S)N2CCCC(c3nc4ccc(C)cc4[nH]3)C2)c(OC)c1 (stereo not drawn)	98*	-19	-10	12	-4	-38	0	1	-4	2
O=c1cc(C=NNc2ccccc2)[nH]c(=O)[nH]1	·	·	2	·	·	·	·	3	·	11
O=C(COC(=O)c1cc2ccccc2cc1O)NCc1ccccc1	87*	11	-5	11	83*	14	2	29*	6	22*
CCCSc1ccc(C(=O)Nc2ccc(F)cc2F)cn1	67*	8	-2	18	29	-24	18	1	-12	2
NC(=O)COC(=O)c1ccccc1Nc1ccc(SC(F)F)cc1	43*	-4	-17	28	38	-6	6	9	16	16
CCOC(=O)Cc1csc(NC(=O)Cn2cnc3c2c(=O)n(C)c(=O)n3C)n1	4	-2	-7	5	12	-4	·	·	·	·
Nc1nc(N)c(N=O)c(Nc2ccc(Cl)c(Cl)c2)n1	109*	·	-1	·	10	·	136*	58*	71*	4
CCCCC(=O)Nc1ccc(C(=O)Nc2ccc(OC)cc2[N+](=O)[O-])cc1	99*	27	-3	32	76*	24	18	4	26	20
CCN(c1ccccc1)S(=O)(=O)c1ccc(OC)c(NC(=O)Cc2ccccc2OC)c1	1	-7	-7	22	-10	8	·	·	·	·
Oc1ccc(Br)cc1/C=N/NC(=S)NCCc1ccccc1	58*	34*	-1	17	21	7	74*	41*	45	47*
Cc1ccc2c(C(=O)CN3CCSCC3)c(C)[nH]c2c1	12	-2	-4	2	0	-5	·	·	·	·
SMILES	TAAR1 ag	CHO parental Ca	GalR3 antagonist	OX1R antag-1	TAAR1 antag	OX1R antag-2	TAAR1 ag confirm	Ga16 nonsel ag	TAAR1 desens	Ga16 nonsel ant
O=C(NCCc1ccco1)C(=O)NCC1OCCCN1S(=O)(=O)c1ccccc1 (stereo not drawn)	66*	-12	-2	23	24	7	36	6	10	9
CCN(CC)c1ccc2cc(-c3nc(-c4ccc(OC)cc4)cs3)c(=O)oc2c1	451*	97*	1	26	105*	106*	355*	606*	89*	96*
OCc1ccccc1SSc1ccccc1CO	58*	-9	1	3	-4	-10	32	19*	7	5
CCOc1ccccc1CNC(=O)CCNC(=O)Cn1ccc2ccccc2c1=O	3	-10	-2	14	-8	-25	·	·	·	·
CCN1CCC(NC(=O)Nc2ccccc2C(=O)OC)CC1	-2	8	-6	4	9	-20	·	·	·	·
O=C(NCCc1ccccc1)c1ccco1	29	-14	0	5	-2	-11	·	·	·	·
COc1cccc(NC(=S)NC(=O)Cc2ccc(Cl)cc2)c1	93*	9	-5	-2	84*	9	124*	83*	91*	69*

Screening data as filed in PubChem.
